B1: tRNA (parent)
chain: GUUCCGUUGGCGUAAUGGUAACGCGUCUCCCUCCUAAGGAGAAGACUGCGGGUUCGAGUCCCGUACGGAACG

This sample holds only a part of the variants without activity. Where only a bound is given, the exact number is not on record here.

Our source for the yeast fitness values is the RNAGym collection of RNA variant scans (doi:10.1126/science.aae0568).

In this data set the parent is B1. The data set is described as follows: yeast fitness relative to wild type (ratio to wild type); higher = fitter; tRNA-Arg(CCU), competitive growth, 37 C, YPD. In a few lines:
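Genotype frequency changes were the basis for Darwinian fitness relative to wild type. The frequencies came from 100-nucleotide paired-end sequencing of gene amplicons from the start population and each end population of pooled yeast strains with tRNA-Arg(CCU) gene variants at the native locus. Competition ran in YPD at 37°C for 24 hours in six replicates, genotypes needed ≥ 100 starting reads, and estimates < 0.5 were set to 0.5.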
As for GUUCCGUUGGCGUAAUGGUAACGCGUCUCGCUCCUAAGGACAAGACUGCGGGUUCGAGUCCCGUACGGAACG [C30G G41C], the yeast fitness amounted to 0.616.

In the case of GUUCAGUUGGCGUAAUGGAAACGCGUCUCCCUCCUAACGAGAAGACUGCGGGCUCGAGUCGCGUACAGCACG [C5A U19A G38C U53C C61G G67A A69C], the yeast fitness was ≤ 0.5. The figure for GUUCAGUUGGCGUAAUGGUAACGCGUCUCCGUCCUAGGGAGAAGACUGCGGGUUCGAGUCCCGUACGGAACG [C5A C31G A37G] is 0.538; for GUUCAGUUGGCAUAAUGGUAACGCGUCUACCUCCUAAGGAGAAGACUGCGGGUUCGAGUCCCGUACGCAACG [C5A G12A C29A G68C] it is 0.689.

Take GUUAGGUUGGCGUAAUGGUGACGCGUCUCCCUCCUAAGGAGAAGACUGCGGGUUCGUGUCCCGUACGUAACG [C4A C5G A20G A57U G68U]: the yeast fitness is ≤ 0.5. The figure for GUUCCGUUGGCGUAAUGGUUACGCGUCUUCCUCCUAAGGAGAAGACUGCGGGUUCGAGUCCAGUACGGAACG [A20U C29U C62A] is 0.543; for GUUCCGUUGCCGUAAUGGUAACGCGUCUCCGUCCUAAGGAGAAGACUGCGGGUUCGAGUCCCGUUCGGAACG [G10C C31G A65U] it is ≤ 0.5. The figure for GUUCCGUUGGCGUAAUGGUAACGCGUCUCCAUCCUAGGGAGAAGACUGUGGGUUUGGGUCCCGUACGGAACG [C31A A37G C49U C55U A57G] is ≤ 0.5; for GUUCCGAUGGCGUAAUGGUAACGCGUCUCCCUCCUUAGGAGAAGGCAGCGGGUUCGAGUCCCGUACGGAACG [U7A A36U A45G U47A] it is ≤ 0.5; for GUUCCGUUGACGUAAUGGAAACGCGUCUCCCUCCUAAGGCGCAGACUGCGGGUUCGAGUCCCGUACGAACCG [G10A U19A A40C A42C G68A A70C] it is ≤ 0.5. The figure for GUUCCGUUGGCGUAAUGGCAACGCGUCUCCCCCCUAAGGAGAAGACUGCGGGUUCGAGUCCCGAACGGAACG [U19C U32C U64A] is 0.501; for GUUCCGUUGGCGUAAUGGUAACGCGUCUCCCUCCUAUGGUGAAGACUGCGGGUUCCAGUCCCGUACGGUACG [A37U A40U G56C A69U] it is ≤ 0.5. GUUCCGUUGGCGUAAUGGUAACGAGUCUACCUCCUAAGGAGAAAAGUGCGGGUUCGAGUCCCGUACGGAACG [C24A C29A G44A C46G]: the yeast fitness was 0.583. The figure for GUUCCGUUGGCGUAAUGGUAACGCGUCUCCCUCCUAAGGAGAAGACUGCGAGUUCGAGUCCCAUACGGAACG [G51A G63A] is 0.739. The figure for GUUUCGUUGGCGUAAUGGUCACGCGUCUCCCUCCUAAGGAGAAGACAGCGGGUUCGAGUCCCGUUCGGAACG [C4U A20C U47A A65U] is ≤ 0.5; for GUUCCGUUGGCGUAAUGGUAACGCGUCUCCCUCCGAAGGAGAAGAUUGCGGGUUCGAGUCCCGUACGGAACG [U35G C46U] it is 0.628. The figure for GUUCCGUUGGCAUAAUGGUAACGCGUCUCCCUCCUAAGGAGAAGACUGCGGGUUCGAGUCCCGUACAGAACG [G12A G67A] is 0.857; for GUUCCGUUGGGGUAAUGGCAACGCGUCUCCCUCCUAAGGAGAAGACUGCGGGUUCGACUCCCGUACGGAACG [C11G U19C G58C] it is ≤ 0.5. With GUUCCGUUGGCGUAAUGAUAACGCGUCUCCCUCCUCAGGAGAAGACUGCGGGUUCGAGUCCCGAACGGAACG [G18A A36C U64A], the yeast fitness worked out at 0.575. The figure for GUUCCGUUGGUGUAAUGGUAACGCGUCUCCCUCCUAAGGAGAAGACUGCGGGUUCCUGUUCCGUACGGAACG [C11U G56C A57U C60U] is ≤ 0.5; for GUCCGGUUGGCGUAAUGGUAUCGCGUCUCCCUCCUAAGGAGCAGACUGCGGGUUCGAGUCCCGUACGGAGCG [U3C C5G A21U A42C A70G] it is 0.542. For GUUCCGUUGGCGUAAUGGCAACGCGUCUCCCUCCUAAGGAGAUGACUGUGGGUUCGAGUCCUGUACGGAACG [U19C A43U C49U C62U], the yeast fitness was 0.573.

As to GUUCCAUUGGCGUAAUGGUAACGCGUCUCCCUCCUAAGGAGAAGACUGCGGGUUGGAGUCCCGUACGGAACG [G6A C55G], the yeast fitness was 0.656.

With GUUUCGAUGGCGUAAUGGUAACGCGUCUCGCUCGUAAGGCGAAGACUGCGGGUUCGAGUCCCGUAAGGCACG [C4U U7A C30G C34G A40C C66A A69C], the yeast fitness turned out to be 0.559. The figure for GUUCCGUUGGCGUAAUGGUACCGCGUCUCCCUCCUAAGGAGAAGACUACGGGUUUGAGUCCCGUCCGGAACG [A21C G48A C55U A65C] is ≤ 0.5. The figure for GUUCCGUUGGCGUAGUGGUAACGCCUCUCCCUCCUAAGGAGAAGACUACGGGUUCAAGUCCCGUACGGAACG [A15G G25C G48A G56A] is 0.79. The figure for GUUCCGUUGGCGUAAUGGUAACGCGUCUCCCUCCUCAGGACAAGACUGCGGGUUCGAGUCCCGUACGGAACG [A36C G41C] is 0.579.

For the variant GUUCCGUUGGUAUACUGGUAACGCGUCUCCAUCCUAAGGAGAAGACUGCGAGUUCGAGUCCCGUACGGAACG [C11U G12A A15C C31A G51A], the yeast fitness is ≤ 0.5.

GUUCCGUUGGCGUAAUGGUAACGCGUCUCCUUCCUAAGGAGAAGACUGCGGCUUCGAGUCCCGUACGGAACG [C31U G52C]: the yeast fitness came to 0.661. The figure for GUUCCGUUGACGUAAUGGUCACGCGUCUCCCUCCUAAAGAAAAGACUGUGGGUUCGAGUCCCGUUCGGAACG [G10A A20C G38A G41A C49U A65U] is ≤ 0.5; for GUUGCAUUGGCGUAAUGGUAACACGUCUCCCUCCUAAGGAGAGGACUGCGGGUUCGAGUCCCGUACGGUGCG [C4G G6A G23A A43G A69U A70G] it is ≤ 0.5.

Take GUUCCGAUGGCGUAAUGGUAACACGUCUCCCUCCUAAGGAGAAGACUGCGGGUUCGAGUCCCGUACGGAACG [U7A G23A]: the yeast fitness stood at 0.722.

Regarding GUUCCGUUGCCGUAAUGGUAAUGCGUCUCCCUCCUAAGGAGAAGACUGCGGAUUCGAGUCCCGUACGGAACG [G10C C22U G52A], the yeast fitness is ≤ 0.5. Regarding GUUCCGUUGGCGUAAUGGUAACGCGUCUCCCUCCUAAGGAGGAGACUGCGGGUUCAAGUCCCCUACGGAACG [A42G G56A G63C], the yeast fitness amounted to 0.51. The figure for GUUCCGUUGGCGUAAUGGUAACGCGUCUCCGACCUAAGGAGAAGACUGCGGGUUCCAGUCCCGUACGGAACG [C31G U32A G56C] is 0.6; for GUUCCGCUGGCGUAAUGAUAACGCGUCUCCAUCCUAAGGAGAAGACUGCGGGUUCGAGACCCGUACGGAACG [U7C G18A C31A U59A] it is ≤ 0.5; for GCUCCGUUGGCGUAAUGGUAAGGCGUCUCCCUCCUACGGAGAAGUCUGCGGGUUCGAGUCCCGUACAGAACG [U2C C22G A37C A45U G67A] it is ≤ 0.5.
